Experimental data collected from several papers.
Target: Protein kinase C iota type (PRKCI, Homo sapiens, UniProt P41743)
Residues used in one study (P41743 1-596): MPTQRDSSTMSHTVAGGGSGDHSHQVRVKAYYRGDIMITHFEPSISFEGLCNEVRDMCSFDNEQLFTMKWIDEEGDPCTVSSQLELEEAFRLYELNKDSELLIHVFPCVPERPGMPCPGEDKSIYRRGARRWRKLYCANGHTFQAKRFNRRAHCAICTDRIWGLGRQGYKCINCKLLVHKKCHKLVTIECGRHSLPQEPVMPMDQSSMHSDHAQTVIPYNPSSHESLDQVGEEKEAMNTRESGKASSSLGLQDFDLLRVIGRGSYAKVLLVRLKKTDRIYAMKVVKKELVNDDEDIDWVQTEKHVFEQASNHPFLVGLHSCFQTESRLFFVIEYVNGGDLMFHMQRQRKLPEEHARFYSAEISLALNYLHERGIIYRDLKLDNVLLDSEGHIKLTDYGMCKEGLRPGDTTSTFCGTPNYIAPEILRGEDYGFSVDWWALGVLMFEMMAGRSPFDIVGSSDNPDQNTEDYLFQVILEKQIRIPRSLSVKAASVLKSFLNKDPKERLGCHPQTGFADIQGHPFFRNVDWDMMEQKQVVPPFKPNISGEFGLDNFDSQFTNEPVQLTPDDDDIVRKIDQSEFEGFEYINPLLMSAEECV

CC(C)(C)c1cc(C=C(C#N)C#N)cc(Br)c1O gave a remaining activity of 100% (enzyme activity, inhibitor; 0.5 µM).
With Cn1cc(-c2cc(F)cc(N3CCn4c(cc5c4CCCC5)C3=O)c2CO)cc(Nc2ccc(N3CCN(C4COC4)CC3)cn2)c1=O the inhibition was -3% (enzyme activity, inhibitor; 0.1 µM).
The inhibition of COc1cc(Nc2ncc(F)c(Nc3ccc4c(n3)NC(=O)C(C)(C)O4)n2)cc(OC)c1OC is reported as 35% (binding; 10 µM).
With COCc1c(-c2cc3cc(C)cc(OC)c3s2)c2c(N)ncnn2c1CN1CCNC(=O)C1 the inhibition was 80% (cell-free assay, competition with immobilised ligand; 1 µM).
With COc1ncccc1-c1cnn2ccc(N3CCN(C(=O)OC(C)C)CC3)nc12 the remaining binding was 90% (binding, competition with immobilised ligand; 1 µM).
Cn1cncc1[C@](O)(COc1ccc(C#N)cc1-c1ccc(OC(F)(F)F)cc1)c1ccc(C#N)cc1 gave a remaining binding of 100% (cell-free assay, competition with immobilised ligand; 1 µM).
Cn1cc(-c2cccc(N3CCc4c(sc5c4CC(C)(C)C5)C3=O)c2CO)cc(Nc2ccncn2)c1=O has an inhibition of 6% (enzyme activity, inhibitor; 1 µM).
O=c1[nH]c2ccccc2n1C1CCN(Cc2ccc(-c3[nH]c4cc5ncnc5cc4nc3-c3ccccc3)cc2)CC1 has a remaining signal of 97% (cell-free assay; 0.5 µM).
